# Activity calls are given as the source filed them. The calls are words filed in the database; no cut-off is given here.
# Assays:
# [1] = test system: T47D; assay: Antiproliferation activity against human T47D cells assessed as reduction in cell viability incubated for 72 hr by MTT assay; assay type: functional, cell-based
# Method in brief: (§1)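 MTT assay. Cells were plated overnight and exposed to a range of concentrations for 72 h. MTT was then added for 4 h and absorbance read at 570 nm. Inhibition% = [(control − compound)/(control − blank)] × 100. IC50 was fitted from the curves. Mean ± S.D. of 3–5 separate experiments. RPMI 1640 + 10% FBS; MCF10A in DMEM/F12 with 5% horse serum, EGF, hydrocortisone, insulin and cholera toxin.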
# [2] = test system: A549; assay: Antiproliferation activity against human A549 cells assessed as reduction in cell viability incubated for 72 hrs by MTT assay; assay type: functional, cell-based; conditions: A549, 72 h; method in brief: as §1
# [3] = test system: MDA-MB-231; assay: Antiproliferation activity against human MDA-MB-231 cells assessed as reduction in cell viability incubated for 72 hrs measured after 4 hrs by MTT assay; assay type: functional, cell-based; method in brief: as §1
# [4] = test system: MCF7; assay: Antiproliferation activity against human MCF7 cells assessed as reduction in cell viability incubated for 72 hrs by MTT assay; assay type: functional, cell-based; conditions: MCF7, 72 h; method in brief: as §1
# [5] = test system: MDA-MB-468; assay: Antiproliferation activity against human MDA-MB-468 cells assessed as reduction in cell viability incubated for 72 hr by MTT assay; assay type: functional, cell-based; conditions: MDA-MB-468, 72 h; method in brief: as §1
# [6] = test system: AN3-CA; assay: Antiproliferation activity against human AN3CA cells assessed as reduction in cell viability incubated for 72 hr by MTT assay; assay type: functional, cell-based; method in brief: as §1
# [7] = test system: HeLa; assay: Antiproliferation activity against human HeLa cells assessed as reduction in cell viability incubated for 72 hrs by MTT assay; assay type: functional, cell-based; method in brief: as §1
# [8] = test system: U-251; assay: Antiproliferation activity against human U251 cells assessed as reduction in cell viability incubated for 72 hrs by MTT assay; assay type: functional, cell-based; conditions: U-251, 72 h; method in brief: as §1
# [9] = Inhibition of hedgehog pathway in mouse NIH/3T3 cells harboring GRE-Luc assessed as inhibition of SAG-induced Hh signaling pathway by dual luciferase reporter gene assay; assay type: cell-based; conditions: NIH3T3
# Method in brief: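 NIH3T3 cells co-transfected with 8×3' Gli-BS-delta51-Luc II firefly reporter and pRL-TK Renilla plasmid; after 24 h treated with compounds plus SAG (pathway activator). Gli luciferase normalized to Renilla (dual-luciferase read-out); IC50 = concentration halving normalized signal; mean ± S.D. of 3–5 separate experiments.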
# [10] = molecular target: T1, Protein smoothened (Homo sapiens, UniProt Q99835); assay: Binding affinity to recombinant human Smo receptor assessed as dissociation rate constant by SPR analysis
# Method in brief: (§2)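 Surface plasmon resonance with recombinant Smo protein, run in PBS at a flow rate of 2 μL/s and 4 °C. Analytes were injected at 2.5, 5 and 10 μM. The chip was regenerated with 0.5% SDS:glycine-HCl pH 2.0 (1:1). ka, kd, Rmax, KA and KD came from a global fit of the sensorgrams.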
# [11] = molecular target: T1, Protein smoothened; assay: Binding affinity to recombinant human Smo receptor assessed as association rate constant by SPR analysis; method in brief: as §2
# [12] = molecular target: T1, Protein smoothened; assay: Binding affinity to recombinant human Smo receptor assessed as dissociation constant at equilibrium by SPR analysis
# [13] = molecular target: T1, Protein smoothened; assay: Binding affinity to recombinant human Smo receptor assessed as maximum response at equilibrium by SPR analysis; method in brief: as §2
# [14] = molecular target: T1, Protein smoothened; assay: Binding affinity to recombinant human Smo receptor assessed as association constant at equilibrium by SPR analysis
# [15] = Acute toxicity in Kunming mouse assessed as mortality at 5000 mg/kg, ig observed for 14 days relative to control; assay type: organism-based; conditions: in vivo, po, read-out: Activity
# Method in brief: (§3)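 Kunming mice, groups of 5 female and 5 male per dose, dosed once by gavage at graded doses; mortality recorded over 14 days as dead/treated and percent. LD50 derived by improved Karber's method: LD50 = lg^-1[xm − i(ΣP − 0.5)], xm log of maximal dose, i log ratio of neighbouring doses; 95% confidence intervals given.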
# [16] = Acute toxicity in Kunming mouse assessed as lethality through intragastric administration observed for 14 days; conditions: in vivo, po; method in brief: as §3
# [17] = test system: MDA-MB-468; assay: Inhibition of hedgehog pathway in human MDA-MB-468 cells assessed as decrease in Smo protein levels in cilia at 28 uM incubated for 24 hrs by immunostaining based confocal microscopic analysis; assay type: cell-based
# Method in brief: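 MDA-MB-468 cells were treated at 28 μM for 24 h with or without SAG. Cilia were immunostained for acetylated α-tubulin and Smo and imaged by confocal microscopy. Comparisons were made against DMSO and against SAG alone.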
# [18] = test system: MCF-10A; assay: Cytotoxicity against human MCF10A cells assessed as cell viability incubated for 72 hrs measured by MTT assay; assay type: cell-based; method in brief: as §1
# [19] = Acute toxicity in Kunming mouse assessed as mortality at 1778 mg/kg, ig observed for 14 days relative to control; assay type: organism-based; conditions: in vivo, po, read-out: Activity; method in brief: as §3
# [20] = Acute toxicity in Kunming mouse assessed as mortality at 1111 mg/kg, ig observed for 14 days relative to control; assay type: organism-based; conditions: in vivo, po, read-out: Activity; method in brief: as §3
# [21] = Acute toxicity in Kunming mouse assessed as mortality at 741 mg/kg, ig observed for 14 days relative to control; assay type: organism-based; conditions: in vivo, po, read-out: Activity; method in brief: as §3
# [22] = Toxicity in BALB/c mouse xenografted with human MDA-MB-468 cells assessed as body weight at 80 to 100 mg/kg, ig measured every day for 21 day; assay type: organism-based; conditions: in vivo, po, 504 h
# Method in brief: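 Female BALB/c nude mice, 6–8 weeks, given 1.0×10^7 MDA-MB-468 cells s.c. in right posterior flank; at 100 mm3 tumours, randomized into groups of five. Daily gavage at 80 or 100 mg/kg in saline with 0.1% Tween 80, or vehicle alone; body weight recorded daily, tumour volume every 2 days; sacrificed day 21.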
# [23] = Acute toxicity in Kunming mouse assessed as mortality at 2667 mg/kg, ig observed for 14 days relative to control; assay type: organism-based; conditions: in vivo, po, read-out: Activity; method in brief: as §3
# [24] = Acute toxicity in Kunming mouse assessed as mortality at 4000 mg/kg, ig observed for 14 days relative to control; assay type: organism-based; conditions: in vivo, po, read-out: Activity; method in brief: as §3
# T1 sequence (Q99835 whole entry): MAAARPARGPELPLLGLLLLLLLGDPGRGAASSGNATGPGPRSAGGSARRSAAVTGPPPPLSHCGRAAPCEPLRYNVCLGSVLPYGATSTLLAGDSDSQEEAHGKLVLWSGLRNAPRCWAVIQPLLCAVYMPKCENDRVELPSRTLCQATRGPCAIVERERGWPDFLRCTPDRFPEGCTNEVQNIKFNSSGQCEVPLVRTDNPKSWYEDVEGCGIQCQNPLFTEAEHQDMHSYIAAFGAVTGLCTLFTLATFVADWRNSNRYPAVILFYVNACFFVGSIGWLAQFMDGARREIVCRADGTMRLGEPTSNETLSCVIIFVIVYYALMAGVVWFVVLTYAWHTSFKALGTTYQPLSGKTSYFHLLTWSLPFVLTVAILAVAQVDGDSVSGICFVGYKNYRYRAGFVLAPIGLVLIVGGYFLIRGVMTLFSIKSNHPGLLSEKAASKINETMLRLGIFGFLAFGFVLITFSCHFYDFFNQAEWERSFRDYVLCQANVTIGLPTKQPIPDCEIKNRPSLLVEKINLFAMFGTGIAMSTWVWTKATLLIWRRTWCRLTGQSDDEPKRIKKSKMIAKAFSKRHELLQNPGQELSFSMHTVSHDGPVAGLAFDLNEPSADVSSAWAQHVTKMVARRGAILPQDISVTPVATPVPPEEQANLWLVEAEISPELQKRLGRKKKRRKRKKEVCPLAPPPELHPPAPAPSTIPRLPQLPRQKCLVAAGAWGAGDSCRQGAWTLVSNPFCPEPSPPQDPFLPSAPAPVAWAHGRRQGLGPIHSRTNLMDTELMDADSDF
SMILES,IC50 [1],IC50 [2],IC50 [3],IC50 [4],IC50 [5],IC50 [7],IC50 [8],IC50 [9],IC50 [6],other results
CS(=O)(=O)c1ccc(C(=O)Nc2ccc(Cl)c(-c3nnc4c(Cl)cccn34)c2)cc1,> 100 µM,> 100 µM,> 100 µM,94.2 µM,> 100 µM,> 100 µM,> 100 µM,1.77 µM,> 100 µM,
O=C(Nc1ccc(Cl)c(-c2nnc3c(Cl)cccn23)c1)c1c(F)cccc1Cl,> 100 µM,72.3 µM,> 100 µM,> 100 µM,57.6 µM,> 100 µM,> 100 µM,> 10 µM,> 100 µM,
O=C(Nc1ccc(Cl)c(-c2nnc3c(Cl)cccn23)c1)c1cccc(Cl)c1,30.2 µM,52.7 µM,66.1 µM,71.9 µM,54.8 µM,> 100 µM,43.1 µM,0.102 µM,68.4 µM,Kdiss [10]: 1.23 ×10⁻³ /s; mortality at 336 h [15]: 0%; Ka [11]: 101 M⁻¹ s⁻¹; LD50 at 336 h [16]: > 5000 mg/kg; Kd [12]: 12.1 µM; Rmax [13]: 41.2 RU; KA [14]: 8.21 ×10⁴ /M
CS(=O)(=O)c1ccc(C(=O)Nc2ccc(Cl)c(-c3ccccn3)c2)c(Cl)c1 [VISMODEGIB],> 100 µM,> 100 µM,> 100 µM,> 100 µM,79 µM,61.7 µM,> 100 µM,0.1 µM,93 µM,Kdiss [10]: 0.0174 ×10⁻³ /s; Ka [11]: 179 M⁻¹ s⁻¹; LD50 at 336 h [16]: 2010 mg/kg; inhibition [17]: Active; IC50 [18]: 89.5 µM; mortality at 336 h [19]: 50%; mortality at 336 h [20]: 30%; Rmax [13]: 4.63 RU; mortality at 336 h [21]: 10%; Activity [22]: Non-Toxic; mortality at 336 h [23]: 60%; mortality at 336 h [24]: 80%
O=C(Nc1ccc(Cl)c(-c2nnc3c(Cl)cccn23)c1)c1ccc(F)cc1Cl,> 100 µM,> 100 µM,75 µM,> 100 µM,> 100 µM,> 100 µM,> 100 µM,8.22 µM,> 100 µM,
CS(=O)(=O)c1ccc(C(=O)Nc2ccc(Cl)c(-c3nnc4c(Cl)cccn34)c2)c(Cl)c1,> 100 µM,> 100 µM,37.2 µM,> 100 µM,> 100 µM,> 100 µM,44.6 µM,4.27 µM,> 100 µM,
O=C(Nc1ccc(Cl)c(-c2nnc3c(Cl)cccn23)c1)c1ccccn1,> 100 µM,> 100 µM,92 µM,96.4 µM,> 100 µM,75.5 µM,79 µM,1.08 µM,> 100 µM,
O=C(Nc1ccc(Cl)c(-c2nnc3c(Cl)cccn23)c1)c1ccc(Cl)cc1,> 100 µM,73.6 µM,> 100 µM,58.4 µM,> 100 µM,> 100 µM,> 100 µM,2.73 µM,> 100 µM,

# Further lines, with some results ahead:
IC50 [1],IC50 [2],IC50 [3],IC50 [4],IC50 [5],IC50 [7],IC50 [8],IC50 [9],SMILES,IC50 [6],other results
> 100 µM,> 100 µM,> 100 µM,> 100 µM,34.3 µM,> 100 µM,> 100 µM,> 10 µM,Cc1cc(Cl)ccc1C(=O)Nc1ccc(Cl)c(-c2nnc3c(Cl)cccn23)c1,> 100 µM,
> 100 µM,76.9 µM,58.2 µM,> 100 µM,> 100 µM,> 100 µM,73.5 µM,0.77 µM,O=C(Nc1ccc(Cl)c(-c2nnc3c(Cl)cccn23)c1)c1ccccc1,67.6 µM,
87.6 µM,46.8 µM,> 100 µM,> 100 µM,46 µM,86.3 µM,> 100 µM,0.093 µM,O=C(Nc1ccc(Cl)c(-c2nnc3c(Cl)cccn23)c1)c1ccc(C(F)(F)F)nc1Cl,48.3 µM,Kdiss [10]: 0.00275 ×10⁻³ /s; Ka [11]: 260 M⁻¹ s⁻¹; Kd [12]: 0.0106 µM; Rmax [13]: 8.44 RU; KA [14]: 9.43 ×10⁷ /M
> 100 µM,35.8 µM,89.7 µM,> 100 µM,> 100 µM,87.5 µM,> 100 µM,> 10 µM,O=C(Nc1ccc(Cl)c(-c2nnc3c(Cl)cccn23)c1)c1cccnc1Cl,> 100 µM,
> 100 µM,> 100 µM,> 100 µM,88.9 µM,> 100 µM,86.4 µM,> 100 µM,2.98 µM,CS(=O)(=O)c1cccc(C(=O)Nc2ccc(Cl)c(-c3nnc4c(Cl)cccn34)c2)c1,> 100 µM,
> 100 µM,61.3 µM,> 100 µM,78.2 µM,21.6 µM,> 100 µM,> 100 µM,0.285 µM,O=C(Nc1ccc(Cl)c(-c2nnc3c(Cl)cccn23)c1)c1ccc(Cl)cc1Cl,84.8 µM,
> 100 µM,> 100 µM,> 100 µM,81.6 µM,> 100 µM,> 100 µM,> 100 µM,5.2 µM,O=C(Nc1ccc(Cl)c(-c2nnc3c(Cl)cccn23)c1)c1ccc(C(F)(F)F)cc1Cl,> 100 µM,
> 100 µM,42.7 µM,> 100 µM,> 100 µM,> 100 µM,> 100 µM,> 100 µM,> 10 µM,O=C(Nc1ccc(Cl)c(-c2nnc3c(Cl)cccn23)c1)c1ccon1,> 100 µM,
> 100 µM,> 100 µM,> 100 µM,> 100 µM,> 100 µM,> 100 µM,> 100 µM,> 10 µM,O=C(Nc1ccc(Cl)c(-c2nnc3c(Cl)cccn23)c1)c1cccnc1,> 100 µM,
70.8 µM,> 100 µM,> 100 µM,62.8 µM,22.3 µM,61.9 µM,> 100 µM,0.096 µM,O=C(Nc1ccc(Cl)c(-c2nnc3c(Cl)cccn23)c1)c1ccc(C(F)(F)F)cc1F,41.2 µM,Kdiss [10]: 1.51 ×10⁻³ /s; Ka [11]: 111 M⁻¹ s⁻¹; Kd [12]: 13.6 µM; Rmax [13]: 49.2 RU; KA [14]: 7.35 ×10⁴ /M
> 100 µM,> 100 µM,> 100 µM,> 100 µM,> 100 µM,79.8 µM,74.3 µM,> 10 µM,Cc1nc(C(=O)Nc2ccc(Cl)c(-c3nnc4c(Cl)cccn34)c2)cs1,> 100 µM,
83.8 µM,> 100 µM,59.9 µM,92.2 µM,> 100 µM,> 100 µM,> 100 µM,0.727 µM,O=C(Nc1ccc(Cl)c(-c2nnc3c(Cl)cccn23)c1)c1ccccc1Cl,> 100 µM,

# Reference: ChEMBL document CHEMBL4622968, “Discovery of [1,2,4]triazolo[4,3-a]pyridines as potent Smoothened inhibitors targeting the Hedgehog pathway with improved antitumor activity in vivo” (Bioorg Med Chem, 2020)
